Results from ChEMBL document CHEMBL4725263, “Discovery of potential dual-target prodrugs of HIV-1 reverse transcriptase and nucleocapsid protein 7” (Bioorg Med Chem Lett, 2020).

Key:
[1] = Cytotoxicity in mock-infected human MT4 assessed as reduction in cell viability incubated for 5 days by MTT assay; format: cell-based; settings: mock-infected MT4 cells, time 5 day
Method in brief: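 Mock-infected MT-4 cultures were run alongside the HIV-1 IIIB and RES056 (K103N/Y181C) protection assays and incubated for 5 days. Viability was read by MTT. CC50 is the concentration that cuts viability of the mock-infected cultures by 50%.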

[2] = Cytotoxicity in human TZM assessed as reduction in cell viability incubated for 5 days by MTT assay; format: cell-based; settings: TZM cells, time 5 day
Method in brief: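 Uninfected TZM-bl cells were exposed to compound in parallel with the HIV-1 NL4-3 antiviral assay. CC50 is the concentration that cuts viability by 50%. Each compound was run in at least triplicate, and values were averaged from at least four independent experiments.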

[3] = (§1) Inhibition of reverse transcriptase/nucleocapsid protein 7 in wild type HIV1 3B infected in human MT4 cells assessed as protection against virus-induced cytopathic effect incubated for 5 days by MTT assay; format: cell-based; settings: Human immunodeficiency virus 1, 3B, MT4, 120 h
Method in brief: (§2)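 MT-4 cells infected with HIV-1 IIIB (wild type) or RES056 (K103N/Y181C RT double mutant); 5-day incubation; viability by MTT. EC50 is the concentration giving 50% protection against virus-induced cytotoxicity. CC50 is the concentration cutting viability of mock-infected cultures by 50%. SI is CC50/EC50. Fold resistance is EC50 mutant/EC50 wild type.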

[4] = Inhibition of nucleocapsid protein 7/reverse transcriptase K103N/Y181C double mutant in HIV1 RES056 infected in human MT4 cells assessed as protection against virus-induced cytopathic effect incubated for 5 days by MTT assay; format: cell-based; settings: Human immunodeficiency virus 1, RES056, MT4, 120 h; method in brief: as §2
[5] = as §1, with “Selectivity index, ratio of CC50 for cytotoxicity in mock-infected human MT4 cells assessed as reduction in cell viability incubated for 5 days by MTT to EC50 for inhibition” for “Inhibition”; format: toxicity, cell-based; settings: time 5 day, read-out: Ratio CC50/EC50; method in brief: as §2
[6] = Selectivity index, ratio of CC50 for cytotoxicity in mock-infected human MT4 cells assessed as reduction in cell viability incubated for 5 days by MTT to EC50 for inhibition of reverse transcriptase K103N/Y181C double mutant/nucleocapsid protein 7 in HIV1 RES056 infected in human MT4 cells assessed as protection against virus-induced cytopathic effect incubated for 5 days by MTT assay; format: toxicity, cell-based; settings: time 5 day, read-out: Ratio CC50/EC50; method in brief: as §2
[7] = test system: Human immunodeficiency virus 1; assay: Fold resistance, ratio of EC50 for inhibition of reverse transcriptase K103N/Y181C double mutant/nucleocapsid protein 7 in HIV1 RES056 infected in human MT4 cells assessed as protection against virus-induced cytopathic effect incubated for 5 days by MTT assay to EC50 for reverse transcriptase/nucleocapsid protein 7 in wild type HIV1 3B infected in human MT4 cells assessed as protection against virus-induced cytopathic effect incubated for 5 days by MTT assay; format: cell-based; settings: time 5.0 day; method in brief: as §2
[8] = Inhibition of reverse transcriptase/nucleocapsid protein 7 in wild type HIV1 NL4-3 infected in human TZM-bl cells assessed as protection against virus-induced cytopathic effect incubated for 5 days by MTT assay; format: cell-based; settings: Human immunodeficiency virus 1, NL4-3, TZM-bl, 120 h
[9] = Selectivity index, ratio of CC50 for cytotoxicity in human TZM-bl assessed as reduction in cell viability incubated for 5 days by MTT to EC50 for inhibition of reverse transcriptase/nucleocapsid protein 7 in wild type HIV1 NL4-3 infected in human TZM-bl cells assessed as protection against virus-induced cytopathic effect incubated for 5 days by MTT assay; format: toxicity, cell-based; settings: time 5 day, read-out: Ratio CC50/EC50
[10] = Prodrug conversion in human plasma assessed as […] measured after 10 mins at 37 degree C by LC-MS/MS analysis; format: ADME, cell-free
Method in brief: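 Prodrug incubated in human plasma (pH 7.4 ± 0.1) at 37 °C for 1 h. Remaining prodrug and formed MT and AZT measured by LC-MS/MS, in triplicate at each time point. Decrease in prodrug plotted against MT formed over the first 10 min with a linear fit.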

[11] = Prodrug conversion in human plasma assessed as enzyme-mediated drug hydrolysis measured after 10 mins at 37 degree C by LC-MS/MS analysis

| Structure (SMILES) | CC50 at 120 h [1] [µM] | CC50 at 120 h [2] [µM] | EC50 [3] [µM] | EC50 [4] [µM] | selectivity ratio at 120 h [5] | selectivity ratio at 120 h [6] | Ratio EC50 [7] | EC50 [8] [µM] | selectivity ratio at 120 h [9] | Drug metabolism [10] | Drug metabolism [11] [%] |
| --- | --- | --- | --- | --- | --- | --- | --- | --- | --- | --- | --- |
| Cc1cn([C@H]2C[C@H](N=[N+]=[N-])[C@@H](COC(=O)CCCC(=O)OCSc3ccccc3C(=O)NCCC(N)=O)O2)c(=O)[nH]c1=O | > 202 | > 1.62 |  |  |  |  |  |  |  |  |  |
| NC(=O)CCNC(=O)c1ccccc1S | 332 | 82.5 | 5.26 | 7.94 | 63 | 41.9 | 1.5 | 2.36 | > 34.9 |  |  |
| Cc1cn([C@H]2C[C@H](N=[N+]=[N-])[C@@H](COC(=O)CC(C)(C)CC(=O)OCSc3ccccc3C(=O)NCCC(N)=O)O2)c(=O)[nH]c1=O | > 194 | > 1.55 |  |  |  |  |  |  |  |  |  |
| Cc1cn([C@H]2C[C@H](N=[N+]=[N-])[C@@H](COC(=O)CCCCC(=O)OCSc3ccccc3CNCCC(N)=O)O2)c(=O)[nH]c1=O | > 198 | > 1.58 | 0.042 | 1.33 | > 4660 | > 149 | 31.6 | 0.308 | > 4.76 | Metabolite_Detected | 100 |
| Cc1cn([C@H]2C[C@H](N=[N+]=[N-])[C@@H](COC(=O)CCC(=O)OCSc3ccccc3C(=O)NCCC(N)=O)O2)c(=O)[nH]c1=O | 124 | > 1.66 |  |  |  |  |  |  |  |  |  |
| Cc1cn([C@H]2C[C@H](N=[N+]=[N-])[C@@H](CO)O2)c(=O)[nH]c1=O [ZIDOVUDINE] | > 7.48 | > 0.374 | 0.011 | 1.2 | > 645 | > 6.25 |  | 0.016 | > 23.4 |  |  |
| Cc1cn([C@H]2C[C@H](N=[N+]=[N-])[C@@H](COC(=O)CC(C)CC(=O)OCSc3ccccc3C(=O)NCCC(N)=O)O2)c(=O)[nH]c1=O (stereo partly specified) | > 198 | > 1.58 |  |  |  |  |  |  |  |  |  |
